The source made the active and inactive calls. No cut-off for these calls is given here.

Series [1] deals with Mus musculus. The experiment in a line: Antidiabetic activity in overnight fasted C57BL/6J mouse assessed as decrease in serum glucose AUC at 3 mg/kg, po administered 0.5 hrs prior to glucose challenge measured up to 240 mins by DPEC-GOD/POD method relative to vehicle-treated control. Type of series: functional. Details: scale not given: the % may be the effect or the level left. The method, boiled down:
(§1)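 Male C57BL/6J mice fasted overnight with water ad libitum. Dosed orally at 3 mg/kg 0.5 h before the oral glucose load. Serum glucose read by the GOD/POD method at 15–240 min on duplicate samples, then 0–240 min AUC taken. Two-way ANOVA with Bonferroni post test against vehicle. Values are mean SEM.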

Series [2] relates to Mus musculus. The series is described as follows: Antidiabetic activity in fed db/db hyperglycemic mouse model assessed as decrease in serum glucose AUC at 3 mg/kg, po measured up to 2 hrs by DPEC-GOD/POD method relative to vehicle-treated control. Type of series: functional. Details: scale not given: the % may be the effect or the level left.
Series [3] relates to Mus musculus. The experiment in a line: Antidiabetic activity in fed db/db hyperglycemic mouse model assessed as decrease in serum glucose AUC at 3 mg/kg, po measured up to 24 hrs by DPEC-GOD/POD method relative to vehicle-treated control. Type of series: functional. More on the design: scale not given: the % may be the effect or the level left. The method, boiled down:
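Fed male-unspecified db/db mice dosed orally at 3 mg/kg, with blood taken at time points up to 24 h. Serum glucose measured promptly by the GOD/POD method on duplicate samples. Glucose AUC compared with vehicle control by two-way ANOVA with Bonferroni post test. Values are mean SEM.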

Series [4] relates to Mus musculus. The series is described as follows: Antidiabetic activity in overnight fasted C57BL/6J mouse assessed as decrease in serum glucose level at 3 mg/kg, po administered 0.5 hrs prior to glucose challenge measured at 30 to 60 mins by DPEC-GOD/POD method. In kind it is functional, organism-based. More on the design: dose 3 mg/kg. The gist of the method:
as §1

Series [5] can be described thus: Tmax in C57BL/6J mouse at 3 mg/kg, po. In kind it is ADME, organism-based. More on the design: dose 3 mg/kg, route oral. The settings on record: in vivo. The method, boiled down:
(§2)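 Single 3 mg/kg oral or iv dose to overnight-fasted male C57BL/6J mice (n = 6). Serial EDTA blood sampling at pre-dose and 0.15–48 h post-dose. Plasma separated at 4 °C, stored at -70 °C and analysed by LC–MS/MS on a C18 column. %F derived against iv AUC. Values are mean SD.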

A short description of series [6]: Cmax in C57BL/6J mouse at 3 mg/kg, po. Type of series: ADME, organism-based. As to conditions: in vivo. Details: dose 3 mg/kg, route oral. The gist of the method:
as §2

The nature of series [7]: Half life in C57BL/6J mouse at 3 mg/kg, po. In kind it is ADME, organism-based. Details: dose 3 mg/kg, route oral. As to conditions: in vivo. The method, boiled down: as §2
Series [8] can be described thus: AUC (0 to infinity) in C57BL/6J mouse at 3 mg/kg, po. The settings on record: plasma. Type of series: ADME, organism-based. More on the design: time infinity, dose 3 mg/kg, route oral. The method, boiled down: as §2
Series [9] is described as follows: Oral bioavailability in C57BL/6J mouse at 3 mg/kg. In kind it is ADME, organism-based. As to conditions: in vivo. The gist of the method:
as §2

Series [10] in a line: AUC in C57BL/6J mouse at 3 mg/kg, iv. Type of series: ADME, organism-based. More on the design: dose 3 mg/kg, route intravenous. As to conditions: plasma. The gist of the method: as §2
Series [11] is described as follows: Elimination rate constant in C57BL/6J mouse at 3 mg/kg, po. Type of series: ADME, organism-based. As to conditions: in vivo. Details: dose 3 mg/kg, route oral. The method, boiled down: as §2
For series [12], the target named is T1, Cytochrome P450 1A2 (Homo sapiens, UniProt P05177).
T1 sequence (P05177 whole entry): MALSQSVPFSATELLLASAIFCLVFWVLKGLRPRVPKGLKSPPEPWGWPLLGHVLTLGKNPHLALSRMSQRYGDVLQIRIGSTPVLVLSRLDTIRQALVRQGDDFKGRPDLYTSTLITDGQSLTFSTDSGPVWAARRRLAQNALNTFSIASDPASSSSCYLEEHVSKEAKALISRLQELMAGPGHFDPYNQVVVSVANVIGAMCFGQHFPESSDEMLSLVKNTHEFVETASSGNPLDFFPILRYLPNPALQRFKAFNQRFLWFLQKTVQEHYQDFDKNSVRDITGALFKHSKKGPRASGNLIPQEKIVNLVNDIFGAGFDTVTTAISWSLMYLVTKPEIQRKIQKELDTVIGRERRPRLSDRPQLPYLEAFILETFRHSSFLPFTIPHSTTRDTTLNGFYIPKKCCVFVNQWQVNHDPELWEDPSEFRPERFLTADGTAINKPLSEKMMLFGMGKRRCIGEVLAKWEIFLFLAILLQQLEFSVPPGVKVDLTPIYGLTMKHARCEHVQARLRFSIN
The series is described as follows: Inhibition of human CYP1A2 expressed in Escherichia coli using ethoxyresorufin as substrate up to 100 uM preincubated for 5 mins followed by NADPH addition measured after 20 mins by HPLC analysis. In kind it is ADME.

Series [13] concerns the target T2, Cytochrome P450 2C8 (Homo sapiens, UniProt P10632).
T2 sequence (P10632 whole entry): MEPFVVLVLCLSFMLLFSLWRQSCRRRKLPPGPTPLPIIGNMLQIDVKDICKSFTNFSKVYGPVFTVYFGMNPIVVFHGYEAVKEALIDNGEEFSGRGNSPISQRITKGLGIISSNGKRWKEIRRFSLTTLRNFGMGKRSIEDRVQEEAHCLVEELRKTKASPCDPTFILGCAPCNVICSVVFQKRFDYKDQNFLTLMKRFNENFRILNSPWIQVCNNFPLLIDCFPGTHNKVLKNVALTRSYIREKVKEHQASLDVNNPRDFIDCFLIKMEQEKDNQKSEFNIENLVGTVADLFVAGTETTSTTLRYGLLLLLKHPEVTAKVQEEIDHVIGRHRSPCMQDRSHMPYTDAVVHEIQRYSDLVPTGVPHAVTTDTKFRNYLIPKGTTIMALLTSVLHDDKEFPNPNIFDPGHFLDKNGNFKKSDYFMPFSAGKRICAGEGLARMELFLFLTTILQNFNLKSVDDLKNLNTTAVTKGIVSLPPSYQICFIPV
The experiment in a line: Inhibition of human CYP2C8 expressed in Escherichia coli using paclitaxel as substrate up to 100 uM preincubated for 5 mins followed by NADPH addition measured after 20 mins by HPLC analysis. In kind it is ADME.

Series [14] concerns the target Cytochrome P450 2C9 (Homo sapiens, UniProt P11712). The experiment in a line: Inhibition of human CYP2C9 expressed in Escherichia coli using diclofenac as substrate up to 100 uM preincubated for 5 mins followed by NADPH addition measured after 20 mins by HPLC analysis. In kind it is ADME.
Series [15] addresses Cytochrome P450 2D6 (Homo sapiens, UniProt P10635). The series is described as follows: Inhibition of human CYP2D6 expressed in Escherichia coli using bufuralol as substrate up to 100 uM preincubated for 5 mins followed by NADPH addition measured after 20 mins by HPLC analysis. Type of series: ADME.
Series [16] deals with Cytochrome P450 2C19 (Homo sapiens, UniProt P33261). The series is described as follows: Inhibition of human CYP2C19 expressed in Escherichia coli using S-mephenytoin as substrate up to 100 uM preincubated for 5 mins followed by NADPH addition measured after 20 mins by HPLC analysis. Type of series: ADME.
Series [17] addresses Cytochrome P450 3A4 (Homo sapiens, UniProt P08684). The series is described as follows: Inhibition of human CYP3A4 expressed in Escherichia coli using midazolam as substrate up to 100 uM preincubated for 5 mins followed by NADPH addition measured after 20 mins by HPLC analysis. Type of series: ADME.

Sequence of Cytochrome P450 2C19 (P33261 whole entry): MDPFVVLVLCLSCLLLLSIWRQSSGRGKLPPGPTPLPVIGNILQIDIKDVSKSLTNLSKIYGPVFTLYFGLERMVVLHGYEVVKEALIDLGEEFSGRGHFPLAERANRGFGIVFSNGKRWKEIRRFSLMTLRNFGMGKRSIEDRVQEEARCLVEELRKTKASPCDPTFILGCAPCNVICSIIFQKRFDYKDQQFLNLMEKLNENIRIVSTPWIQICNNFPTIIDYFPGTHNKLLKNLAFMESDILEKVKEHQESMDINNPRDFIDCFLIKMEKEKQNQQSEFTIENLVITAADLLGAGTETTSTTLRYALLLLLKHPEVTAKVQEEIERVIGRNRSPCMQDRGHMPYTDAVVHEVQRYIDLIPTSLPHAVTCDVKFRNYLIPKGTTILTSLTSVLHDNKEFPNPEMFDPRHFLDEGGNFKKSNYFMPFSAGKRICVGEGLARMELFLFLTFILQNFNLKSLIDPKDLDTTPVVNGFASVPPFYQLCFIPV
Sequence of Cytochrome P450 2C9 (P11712 whole entry): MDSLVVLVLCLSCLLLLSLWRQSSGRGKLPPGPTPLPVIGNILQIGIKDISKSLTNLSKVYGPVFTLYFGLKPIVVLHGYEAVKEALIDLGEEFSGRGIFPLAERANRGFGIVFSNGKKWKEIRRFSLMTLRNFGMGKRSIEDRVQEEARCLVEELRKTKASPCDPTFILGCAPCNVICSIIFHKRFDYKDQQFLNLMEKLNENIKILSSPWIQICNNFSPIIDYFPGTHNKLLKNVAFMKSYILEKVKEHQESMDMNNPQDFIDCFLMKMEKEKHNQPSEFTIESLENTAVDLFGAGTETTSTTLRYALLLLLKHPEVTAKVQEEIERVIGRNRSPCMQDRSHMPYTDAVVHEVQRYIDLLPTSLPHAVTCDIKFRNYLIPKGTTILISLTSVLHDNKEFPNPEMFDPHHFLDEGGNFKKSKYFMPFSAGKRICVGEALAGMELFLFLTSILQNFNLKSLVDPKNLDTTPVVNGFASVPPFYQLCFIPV
Sequence of Cytochrome P450 2D6 (P10635 whole entry): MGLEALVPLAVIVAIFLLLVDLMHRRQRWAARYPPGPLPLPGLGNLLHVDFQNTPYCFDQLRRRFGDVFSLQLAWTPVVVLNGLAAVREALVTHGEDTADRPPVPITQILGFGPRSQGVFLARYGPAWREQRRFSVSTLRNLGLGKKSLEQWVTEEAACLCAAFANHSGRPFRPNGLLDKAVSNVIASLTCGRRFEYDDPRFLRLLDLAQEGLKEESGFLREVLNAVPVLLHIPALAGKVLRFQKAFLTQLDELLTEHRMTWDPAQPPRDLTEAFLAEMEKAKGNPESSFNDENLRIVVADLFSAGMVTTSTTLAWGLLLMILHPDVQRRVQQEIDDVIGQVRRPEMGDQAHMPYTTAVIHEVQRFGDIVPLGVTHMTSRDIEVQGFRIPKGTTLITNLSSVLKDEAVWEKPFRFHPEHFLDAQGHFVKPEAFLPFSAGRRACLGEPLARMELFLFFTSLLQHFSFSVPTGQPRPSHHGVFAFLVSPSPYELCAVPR
Sequence of Cytochrome P450 3A4 (P08684 whole entry): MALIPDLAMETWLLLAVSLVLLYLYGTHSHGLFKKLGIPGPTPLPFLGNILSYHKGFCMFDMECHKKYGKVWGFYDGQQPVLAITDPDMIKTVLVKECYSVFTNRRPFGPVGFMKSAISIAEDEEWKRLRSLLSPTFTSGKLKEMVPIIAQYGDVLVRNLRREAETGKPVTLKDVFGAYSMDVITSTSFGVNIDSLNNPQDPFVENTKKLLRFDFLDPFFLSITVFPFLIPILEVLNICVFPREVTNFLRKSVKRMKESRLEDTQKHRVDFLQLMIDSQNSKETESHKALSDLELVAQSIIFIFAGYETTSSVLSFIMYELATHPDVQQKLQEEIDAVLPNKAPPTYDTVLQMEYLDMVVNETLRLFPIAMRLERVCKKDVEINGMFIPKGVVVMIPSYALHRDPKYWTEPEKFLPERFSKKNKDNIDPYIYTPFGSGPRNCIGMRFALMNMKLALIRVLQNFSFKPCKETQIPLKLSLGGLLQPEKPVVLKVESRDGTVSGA

For the compound `N[C@@H](CC(=O)N1CCn2c(nnc2C(F)(F)F)C1)Cc1cc(F)c(F)cc1F` [SITAGLIPTIN], the Activity in series [1] came to 17.9%; in [2], 20.8%; in series [3], 1.48%. Moreover, the result in series [4] was Active. Also, the Tmax in series [5] came out at 13.2 min. Also, the Cmax in series [6] stood at 310 ng/mL. The same compound had a half-life in series [7] of 93.6 min. The compound also gave an AUC(0-inf) in series [8] of 560 ng·h/mL. In series [9], the bioavailability was 75.7%. The same compound displayed an AUC in series [10] of 740 ng·h/mL. In addition, in series [11], the k el is 0.000233 s⁻¹.

Take `NC[C@H]1CN(CCc2ccc3c(c2)OCO3)C(=O)C[C@@H]1c1cc(F)ccc1F`: the “inhibition (INH)” value in series [12], in series [13], in series [14], in series [15], in series [16] and in series [17] was “Not Active” in each case. Moreover, the Activity in series [1] turned out to be 38.9%; in series [2], 38.29%; in series [3] it was 20.62%. In addition, the Tmax in series [5] worked out at 16.8 min. In addition, in series [6], the Cmax stood at 420 ng/mL. The same compound gave a half-life in series [7] of 539 min. The AUC(0-inf) in series [8] was 1010 ng·h/mL. In series [9], this compound had a bioavailability of 79.5%. Also, in [10], the AUC amounted to 1270 ng·h/mL. Moreover, the k el in series [11] was 3.33e-05 s⁻¹.

The Tmax is the time from dosing to the highest level. The Cmax is the highest concentration seen after dosing. The half-life is the time in which the quantity being followed falls by half. A word on the AUC(0-inf): it is the area under the concentration-time curve extrapolated to infinity. By bioavailability is commonly meant dose-corrected exposure relative to a reference, in per cent. A word on the AUC: it is concentration integrated over time.
